Kir21 block: inhibitors of mouse Kir2.1 inward-rectifier potassium channel; 310,000 compounds, 0.85% hits; HEK293-Kir2.1, FluxOR thallium flux fluorescence; active compounds read low; Inward rectifier potassium channel 2 (Mus musculus), P35561; B-score at 10 µM;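 active = fluorescence ratio B-score at or below minus 3 SD of library scores, with starting-brightness B-score within 2 SD, cut at about -4.2 in these data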;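 also: channel flux triggered by added potassium and thallium sulfate stimulus; B-score of peak minus minimum fluorescence over baseline after thallium stimulus; more negative B-score means stronger Kir2.1 block with less thallium influx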
Target sequence (P35561 whole entry, looked up): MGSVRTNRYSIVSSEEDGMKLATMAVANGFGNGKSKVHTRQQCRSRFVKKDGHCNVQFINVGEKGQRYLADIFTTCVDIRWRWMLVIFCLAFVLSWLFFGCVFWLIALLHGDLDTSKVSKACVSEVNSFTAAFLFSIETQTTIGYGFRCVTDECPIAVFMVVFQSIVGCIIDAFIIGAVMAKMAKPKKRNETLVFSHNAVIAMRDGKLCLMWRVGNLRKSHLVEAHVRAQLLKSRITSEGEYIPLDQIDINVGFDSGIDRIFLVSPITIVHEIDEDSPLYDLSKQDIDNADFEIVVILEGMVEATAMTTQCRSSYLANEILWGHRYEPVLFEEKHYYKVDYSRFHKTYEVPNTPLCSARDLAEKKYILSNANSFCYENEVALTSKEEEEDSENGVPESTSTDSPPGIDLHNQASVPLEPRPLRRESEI
KCNK3 inh: human KCNK3 channel inhibitors, primary screen, CHO cells, FluxOR thallium flux, B-score | AID 602410, 2012 | B-score at 10 µM | 340,000 compounds, 0.84% hits | Potassium channel subfamily K member 3 (Homo sapiens), O14649 | FluxOR fluorescence; active compounds read low;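 active = B-score under library mean minus 4 SD, starting fluorescence ratio at most library mean plus 5 SD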;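 also: more negative B-score means stronger inhibition of thallium flux through KCNK3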
KCNK9 inh: KCNK9 potassium channel inhibitors, primary screen, HEK293 cells, thallium flux. Potassium channel subfamily K member 9 (Homo sapiens), Q9NPC2. 310,000 compounds, 1.2% hits. AID 488922, 2010. B-score at 10 µM. FluxOR thallium flux fluorescence; active compounds read low;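 active = ratio B-score over 3 SD below the library mean, with starting fluorescence within 5 SD of its mean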;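 also: negative B-score means less thallium flux so channel inhibition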
KCNQ1 block: inhibitors of human KCNQ1 channel, primary screen, cell-based, thallium flux, high-throughput. Potassium voltage-gated channel subfamily KQT member 1 (Homo sapiens), P51787. CHO-K1 KCNQ1, FluxOR thallium flux fluorescence; active compounds read high. B-score at 10 µM. 310,000 compounds, 1.3% hits;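 active = compounds whose thallium flux B-score, printed positive for inhibition, exceeds three library SD while starting fluorescence stays within three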;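 also: channel opened by potassium depolarization with thallium stimulus after 20 min compound exposure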
KCNQ1 pot: potentiators or activators of KCNQ1 channel, primary screen, cell-based, thallium flux, high-throughput | Potassium voltage-gated channel subfamily KQT member 1 (Homo sapiens), P51787 | CHO-K1 KCNQ1, thallium flux FluxOR fluorescence; active compounds read high | B-score at 10 µM | 310,000 compounds, 0.35% hits | AID 2648, 2010;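 active = fluorescence ratio B-score, a plate-corrected score, at least three library SD, with initial intensity B-score within 5 SD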
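Assay system: CHO-K1 cells stably expressing KCNQ1; Medium: assay buffer with matched DMSO; Also added: K+/Tl+ depolarizing stimulus; Dosing: single dose; Timing: dye 90 min, compound 20 min, room temperature; Measured by: kinetic FluxOR thallium fluorescence, 10-s 1-Hz baseline, 110-s post-stimulus read; Read-out: peak-minus-minimum fluorescence over initial fluorescence, negative-control normalized, B-scored.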
hERG protect: hERG rescue from dofetilide block, primary screen, cell-based, CHO-hERG, FluxOR thallium flux, dofetilide IC70; dofetilide IC70 present; 310,000 compounds, 0.51% hits; AID 1511, 2009; activation (rescue from dofetilide block), less the hit threshold, % at 10 µM; Voltage-gated inwardly rectifying potassium channel KCNH2 (Homo sapiens), Q12809;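 active = activation above the mean of controls blocked by dofetilide plus 5 SD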;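 also: thallium influx through hERG after potassium depolarization seen as dye fluorescence rise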
The depositor's hits bear a star; i = inactive; · = no result shown. Sampled rows, rich in hits. Any-hit rate of the full collection: about 3.7%.

SMILES	Kir21 block	KCNK3 inh	KCNK9 inh	KCNQ1 block	KCNQ1 pot	hERG protect
O=C(NCc1ccccc1)c1ccc2c(=O)[nH]c3c(C(=O)NCC4CCCO4)sc(=S)n3c2c1 (configuration not stated)	1.3	i	i	8*	i	-20
COc1ccc(CNCC(O)COc2ccc(C(C)(C)c3ccccc3)cc2)cc1 (configuration not stated)	-5.7*	i	i	i	i	-27
O=C1C(Cl)=C(NS(=O)(=O)c2ccc([N+](=O)[O-])cc2)C(=O)c2ccccc21	-0.64	i	i	6*	i	-23
CC1(C)Cc2c(cnn2-c2ccccc2)C(NC(=O)c2ccoc2)C1 (configuration not stated)	-1.5	i	i	i	i	-11
Cc1ccc(S(=O)(=O)N(C)CC(=O)Nc2ccccc2N2CCCC2)cc1	·	i	·	·	·	·
Oc1cccc2c(NC(=S)Nc3ccc(SC(F)F)cc3)cccc12	0.3	i	i	11*	i	-11
O=C(NC(=S)Nc1ccccc1N1CCCC1)c1cccs1	-1.4	i	i	i	17*	3
O=C(Nc1ccc(C(O)(C(F)(F)F)C(F)(F)F)cc1)c1ccc(Cl)c([N+](=O)[O-])c1	-1.5	i	i	6*	i	-50
COc1cccc(/C=N/n2c(SC)nnc2-c2ccccc2)c1O	1.7	i	i	i	15*	2
CN(C)c1nnnn1Cc1ccccc1	1.4	i	i	i	i	-4
O=C(OCC(=O)N1CCCC1=O)C1CCN(S(=O)(=O)c2ccc(Cl)c(C(F)(F)F)c2)CC1	·	i	·	·	·	·
COc1ccccc1C(CCNCc1ccc(N(C)C)cc1)c1ccc(OC(C)C)cc1 (configuration not stated)	-4.4*	i	i	10*	i	-27
CC(=O)c1cccc(OCC(=O)Nc2ccccc2N2CCOCC2)c1	·	i	·	·	·	·
COc1ccccc1CNCC(=O)Nc1ccccc1-n1cccc1	-4.5*	i	i	i	i	-12
Nc1nc(-c2ccccc2)c(-c2ccccc2)o1	-0.9	i	i	i	i	-8
C=CCN1C=CC(=C/C=C(/C#N)C(=O)OCC)C=C1	-9.3	i	i	11*	i	-23
Cc1ccc(C)c(/C=C/C(=O)c2ccccc(=O)c2O)c1	-2.7	i	i	i	27*	18*
Cc1ccc(CNC(=O)Nc2ccccc2)c(C)c1	-0.4	i	i	i	i	1
Cc1ccccc1OCCC(=O)OCC(=O)NC1CC1	0.61	i	i	i	i	-5
CCOc1ccc2c3c(c(=O)oc2c1OCC)CCCC3	3.1	i	-7.3*	i	i	-4
CC(C)c1ccc(/C=N/n2c(COc3ccccc3)n[nH]c2=S)cc1	1.2	i	i	i	16*	-2
COc1cc(/C=C(/C#N)C(=O)NCc2ccccc2)cc(OC)c1OC	0.12	i	i	i	i	-8
CCN(CC(=O)Nc1ccc2c(c1)OCCO2)CC(=O)Nc1ccc(C)c([N+](=O)[O-])c1	·	i	·	·	·	·
Oc1ccccc1CN1CCCN(Cc2ccccc2O)C1	-3.7	i	i	i	i	5.0*
CO/N=C(/CS(=O)Cc1ccccc1Cl)c1ccc(Cl)cc1Cl (configuration not stated)	-5*	i	i	i	i	-1
SMILES	Kir21 block	KCNK3 inh	KCNK9 inh	KCNQ1 block	KCNQ1 pot	hERG protect
CCNc1ccc2noc3c2c1C(=O)c1ccccc1-3	-2.4	i	i	6*	i	-30
Cc1ccccc1NC1=C(Cl)C(=O)N(C2CCCCC2)C1=O	-1.6	i	i	i	i	-9
COc1ccc(/C=C(/NC(=O)c2ccco2)C(=O)Nc2ccc(C(=O)O)cc2)cc1	-0.17	i	i	i	i	-3
Oc1c(Cl)cc(Cl)cc1/C=N/c1nccs1	0.26	i	i	i	9*	-6
O=C(Nc1ccccc1)C1C2CCC3C(CCC21)C3(Cl)Cl (configuration not stated)	-0.52	i	i	i	i	-1
O=C(O)CCSc1ncnc2sc(-c3ccccc3)cc12	1.3	i	i	i	14*	6.6*
CCOC(=O)N/N=C/c1c(C)nn(-c2ccccc2Cl)c1Cl	1.2	i	-8.1*	i	i	1
COc1ccc(/C=N\NC(=O)c2ccc(=O)[nH]n2)cc1O	-0.41	i	i	i	i	-5
Cc1ccc(O)c(NC(=S)NC(=O)Cc2ccc(Cl)cc2)c1	1.1	i	i	i	50*	-7
Cc1ccccc1-n1c(SCC(=O)N/N=C/C=C/c2ccccc2[N+](=O)[O-])nc2ccccc2c1=O	0.14	i	i	i	i	-7
O=C(NCCCc1ccccc1)c1ccc(CS(=O)Cc2ccccc2Cl)o1 (configuration not stated)	-3.2	i	i	i	i	-9
CCOC(=O)c1ccc(NS(=O)(=O)c2c(C)nc3sccn3c2=O)cc1	0.05	i	i	i	i	-7
Oc1ccc(CN2CCN(Cc3ccccc3)CC2)c2cccnc12	-3.8	i	i	i	i	-10
Cc1cc(S(=O)(=O)N2CCN(CC(=O)NCCc3cccs3)CC2)ccc1Br	·	i	·	·	·	·
CC(C)NS(=O)(=O)c1ccc2c(c1)NCC2	1.6	i	i	i	i	-10
CC1(C)Cc2cccc(C(=O)Nc3ccc(F)cc3F)c2O1	-2.2	i	i	i	i	-2
CCCn1nnnc1NCc1ccccc1C	-1.4	i	i	i	i	1
CCCCNC(=O)c1ccc(NC(=O)C2CCCO2)cc1 (configuration not stated)	-0.27	i	i	i	i	40*
CSc1ccccc1OC1CCN(Cc2ccccc2)CC1	-13*	i	i	i	i	-5
Clc1cccc(C2Nc3cccc4cccc(c34)N2)c1Cl	-0.52	i	i	10*	i	-12
Cc1ccc(-c2nn(-c3ccc(F)cc3)cc2C(=O)NCCCN2CCCC2=O)cc1	·	i	·	·	·	·
C(=N\N1CCN(Cc2ccccc2)CC1)/c1ccccc1	0.14	i	i	i	i	-6
CC(C)(C)c1cc(NCCCn2ccnc2)n2ncc(-c3ccc(Cl)cc3)c2n1	0.59	i	i	i	i	-11

Screening data as filed in PubChem BioAssay.
